Laboratory results as given in the EternaBench riboswitch data.

System: MS2 coat protein
Assay: apparent Kd, MS2 coat protein; higher = weaker binding; RNA-MaP array; FMN 200 µM where present
Method in brief: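 Designs on Illumina sequencing-chip clusters, transcribed by stalled E. coli RNA polymerase, were exposed to SNAP-549-labelled MS2 coat protein in doubling steps from 0.7 or 1.5 nM up to 3 µM, without and then with constant ligand. The buffer held 100 mM Tris-HCl pH 7.5, 80 mM KCl, 4 mM MgCl2, BSA, DTT, yeast tRNA and Tween-20. Apparent Kd values are medians of filtered per-cluster binding-curve fits to green signal normalised to red-channel RNA signal and control-cluster median Fmax.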

[1] = designed as: ON switch for flavin mononucleotide, no ligand
[2] = ligand present: flavin mononucleotide, designed as: ON switch for flavin mononucleotide
[3] = designed as: OFF switch for flavin mononucleotide, no ligand
[4] = ligand present: flavin mononucleotide, designed as: OFF switch for flavin mononucleotide

AAAAGACAUGAGGAUCACCCAUGUAAAGACGUGGGAGGAUAUGUAUGGAAACCAGACUGUACAGAAGGCCUUUGUC
apparent Kd [1]: 161 nM | apparent Kd [2]: 52.4 nM

GGGUACAUCGGAGGAUAUCAUGUAAAUACAUGAGGAUCACCCAUGUCGAUGGAGACAUCCGAGAUUGAGAAGGCCGAUGUACCG
apparent Kd [1]: 29.3 nM | apparent Kd [2]: 13.3 nM

CAUUCGUGUCUAGGAUAUGAGUGACAAGCACGAGAUUUUCUCGCCGCUAGCUCAGAAGGAGACAUGAGGAUCACCCAUGUAAGG
apparent Kd [3]: 96.4 nM | apparent Kd [4]: 17.4 nM

GGGUACAUCGGAGGAUAUCAUGUUAAUACAUGAGGAUCACCCAUGUCGAUGGAGACAUCGGAGAUUGAGAAGGCCGAUGUACCG
apparent Kd [1]: 322 nM | apparent Kd [2]: 11.4 nM

GGCUCAUUGACAUUAAUGUGCAGACAGGAUAUCCACGGCGGUUCCUACAUGAGGAUCACCCAUGUGGAGAAGGGUCGCUAAUGG
apparent Kd [3]: 14.4 nM | apparent Kd [4]: 33 nM

AUUAUACAUGAGGAUCACCCAUGUUUUGGUGGAUCAGGAUAUAAAUUGAAUGAGUUUUAGUUAGAAGGGAUAUUUA
apparent Kd [1]: 50.6 nM | apparent Kd [2]: 36.3 nM

UGAAAUCAUGUAGGAUAUGCAUGGCGAAGCUACGCAGAAGGACAUGAGGAUCACCCAUGUUAUAGCUACCCAGUUAGGUGGCAA
apparent Kd [3]: 145 nM | apparent Kd [4]: 157 nM

GGAUAGGACAGAGGAUAUCCGUGCUAGAGAUACUAGCAAAAUUUCCUCACAUGAGGAUCACCCAUGUAGAAGGCUGUCCUAUCG
apparent Kd [3]: 5.98 nM | apparent Kd [4]: 11.7 nM

AUAUCAUACCAAGGAUAUUUAGGACUUGUGUAGACAUGAGGAUCACCCAUGUGGCGUUAGUCACGGGAGAAGGUGGUAUGAUAU
apparent Kd [1]: 83 nM | apparent Kd [2]: 18.5 nM

CGGCGGAAAGGAUAUGCAUUAAUAUCAAAAUGUGGGCCACGACAUGAGGAUCACCCAUGUAGAAGGUUCAGCCA
apparent Kd [3]: 16.4 nM | apparent Kd [4]: 13.3 nM

AUUAAACAUGAGGAUCACCCAUGUCAACAAAGUCGAGGAUAUGGGCAAAUAAAUUAAGAACCAGAAGGCGAAUAAU
apparent Kd [1]: 435 nM | apparent Kd [2]: 40.5 nM

GUAGCUUUCCGAGGAUAUUCAGGGCGUGGAUAUACAUGAGGAUCACCCAUGUGGCGGAAGCCUAGGGAGAAGGCGGGCUGCUUC
apparent Kd [1]: 47.7 nM | apparent Kd [2]: 19 nM

GCAGGCUGCUCUGAAGCUACAUUCGAGGAUAUGAUCCAAGACAUGAGGAUCACCCAUGUAGAAGAUCAGAAGGCGAUGGCUAGG
apparent Kd [1]: 89.8 nM | apparent Kd [2]: 9.77 nM

UCAUAUAUACAAGGAUAUCAAUUAUUUACACAUCCUACAUGAGGAUCACCCAUGUUUUAAUAUUUUGAGAAGGUGUAAUGUCGG
apparent Kd [1]: 24 nM | apparent Kd [2]: 30.7 nM

GUUAUGCAGCAGGAUAUCCAUCCGCGGUAUGGUGGAGAAGGGCUGACAUGAGGAUCACCCAUGUGCGUCCUAGG
apparent Kd [3]: 39.9 nM | apparent Kd [4]: 104 nM

AAUUUAAUACAUGAGGAUCACCCAUGUAAAUUAAUUAAGAUCUAGGAUAUCAGCUCGUUUAGAGCUGAGAAGGAGAUCACAUGU
apparent Kd [1]: 16.6 nM | apparent Kd [2]: 14.1 nM

UAAAAGCUAGGAUAUACAUGAGGAUCACCCAUGUCACGGGUGCCACACCGAAAGGUGCGUAGAAGGAGCCCAAA
apparent Kd [3]: 38.6 nM | apparent Kd [4]: 103 nM

AAUAUGAGCUGGUUUAAAUCCUAAACAUGAGGAUCACCCAUGUAGGAUAUCAGCACGAUAAGUGCUGAGAAGGACAUCCAGCUC
apparent Kd [3]: 15.1 nM | apparent Kd [4]: 15.2 nM

ACGACGAAAGUCGAACGAUGUACGAGAAGGACAUGAGGAUCACCCAUGUUAUCUGUAAUAGACAUGUAGGAUAUCGUACAUCGA
apparent Kd [3]: 8.26 nM | apparent Kd [4]: 26.6 nM

CUGAUGUUAGGAUAUCAGGUCGCGCGCGAAGGCGCGCAGCAUGAGAAGGAACAUGAGGAUCACCCAUGUGACGA
apparent Kd [3]: 22.4 nM | apparent Kd [4]: 60.5 nM

CUGGUGUGAGGAUAUCAAAGACCUCGGGAUAGUACCGAGGAUGAGAAGGCACAUGAGGAUCACCCAUGUAACAA
apparent Kd [3]: 21.2 nM | apparent Kd [4]: 35.4 nM

ACGCUUUGGGAGAAGGUACGUUAAAUUUUUUCCACAUGAGGAUCACCCAUGUAAGGAUAUCCCAUCGUUAAAUAGUCUUCAGCA
apparent Kd [3]: 9.45 nM | apparent Kd [4]: 9.02 nM

AGUCCUGAUGUUAGGAUAUGCAACUAGCCAUUGUAGCAGAAGGAACAUGAGGAUCACCCAUGUACAAAGACCCA
apparent Kd [3]: 30.1 nM | apparent Kd [4]: 55.4 nM

CAGGUAGACUGAGGAUAUACAAGACUUAGUCUAUCUAGGUCAAAAUCCACAUGAGGAUCACCCAUGUAGAAGGCAGUCUGCCUG
apparent Kd [3]: 17.6 nM | apparent Kd [4]: 46.8 nM

GAGUAGAUAGCAGGAUAUCUAUUUCCUACAUGAGGAUCACCCAUGUAGAUGAUCACCCAUGUAAAGGAGAAGGGCUAUCUAUUC
apparent Kd [1]: 355 nM | apparent Kd [2]: 160 nM

CAAGGGCAUGAGAAGGCAUAAUUUAUAAUACCACAUGUUUACAUGAGGAUCACCCAUGUUACCUAUGAGGAUAUCAUGCCUACA
apparent Kd [3]: 14.3 nM | apparent Kd [4]: 13.1 nM

CAGCACUAUCGAGAGGAUAUGCGGUGAUGGACAUGAGGAUCACCCAUGUUAGCGAUGGCAUCACGGCAGAAGGCUCUGCUGCUGC
apparent Kd [1]: 15.6 nM | apparent Kd [2]: 12.8 nM
